Laboratory results as given in ChEMBL document CHEMBL3407439, “A facile and novel synthesis of N(2)-, C(6)-substituted pyrazolo[3,4-d]pyrimidine-4 carboxylate derivatives as adenosine receptor antagonists” (Eur J Med Chem, 2015).

Columns and labels:
Adenosine receptor A1 = target: T1, Adenosine receptor A1 (Homo sapiens, UniProt P30542); assay: Displacement of [3H]CCPA from human adenosine A1 receptor expressed in CHO cells by Top Count analysis; format: cell-based
T1 sequence (P30542 whole entry): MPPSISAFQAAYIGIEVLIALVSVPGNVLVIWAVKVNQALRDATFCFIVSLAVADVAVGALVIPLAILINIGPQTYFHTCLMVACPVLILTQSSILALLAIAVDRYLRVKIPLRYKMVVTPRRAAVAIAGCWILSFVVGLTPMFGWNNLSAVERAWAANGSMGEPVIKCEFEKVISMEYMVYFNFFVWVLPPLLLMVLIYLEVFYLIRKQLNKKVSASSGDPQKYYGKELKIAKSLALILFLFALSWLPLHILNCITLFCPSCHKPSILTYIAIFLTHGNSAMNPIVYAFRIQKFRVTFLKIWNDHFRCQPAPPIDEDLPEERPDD
Method in brief: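 Tritiated-radioligand competition binding at hA1 receptor, 3 h at room temperature; nonspecific binding with 1 mM theophylline. Separation by GF/B glass-fibre filtration, filter radioactivity counted by scintillation (57% efficiency). Ki from competition curves by nonlinear curve fitting.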

Adenosine receptor A2b = target: T2, Adenosine receptor A2b (Homo sapiens, UniProt P29275); assay: Antagonist activity at human adenosine A2B receptor expressed in CHO cells assessed as inhibition of NECA-induced adenylyl cyclase activity; format: functional, cell-based
T2 sequence (P29275 whole entry): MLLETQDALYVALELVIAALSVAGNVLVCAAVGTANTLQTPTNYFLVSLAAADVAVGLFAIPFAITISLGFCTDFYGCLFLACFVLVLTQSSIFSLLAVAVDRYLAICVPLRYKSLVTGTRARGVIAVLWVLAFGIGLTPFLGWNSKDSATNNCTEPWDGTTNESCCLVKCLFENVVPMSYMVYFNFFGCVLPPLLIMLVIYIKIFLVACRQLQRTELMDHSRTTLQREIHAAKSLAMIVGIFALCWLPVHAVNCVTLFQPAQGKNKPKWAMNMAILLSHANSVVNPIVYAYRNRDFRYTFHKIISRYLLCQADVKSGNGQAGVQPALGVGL
Method in brief: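 Membranes from CHO cells transfected with hA2B receptor incubated 20 min with 100 nM NECA, 150,000 cpm [α-32P]ATP and varying antagonist concentrations, in mixture lacking EGTA and NaCl. Ki derived from concentration-dependent inhibition of NECA-stimulated adenylyl cyclase activity; n = 3–6.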

[1] = target: Adenosine receptors; A1 & A3 (Homo sapiens) (UniProt P30542+P0DMS8); assay: Selectivity ratio of Ki for human adenosine A1 receptor to Ki for human adenosine A3 receptor
Adenosine receptor A3 = target: T3, Adenosine receptor A3 (Homo sapiens, UniProt P0DMS8); assay: Displacement of [3H]HEMADO from human adenosine A3 receptor expressed in CHO cells by Top Count analysis; format: cell-based
T3 sequence (P0DMS8 whole entry): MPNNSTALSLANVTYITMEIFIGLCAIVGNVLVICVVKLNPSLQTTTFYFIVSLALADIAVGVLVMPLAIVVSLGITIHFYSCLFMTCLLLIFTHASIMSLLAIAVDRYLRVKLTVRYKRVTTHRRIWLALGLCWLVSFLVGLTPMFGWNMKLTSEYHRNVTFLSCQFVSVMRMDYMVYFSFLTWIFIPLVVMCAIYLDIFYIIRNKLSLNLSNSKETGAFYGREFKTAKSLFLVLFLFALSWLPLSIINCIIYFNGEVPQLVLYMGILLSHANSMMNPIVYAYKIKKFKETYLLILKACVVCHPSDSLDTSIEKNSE
Method in brief: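 Competition against [3H]HEMADO binding at hA3 receptor in CHO cells, 3 h at room temperature; nonspecific binding defined with 100 µM R-PIA.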

Homo sapiens = species on record: Homo sapiens; assay: Selectivity ratio of Ki for human adenosine A2A receptor to Ki for human adenosine A3 receptor
Adenosine receptor A2a = Adenosine receptor A2a (Homo sapiens, UniProt P29274); assay: Displacement of [3H]NECA from human adenosine A2A receptor expressed in CHO cells by Top Count analysis; format: cell-based
Adenosine receptor A2a, sequence (P29274 whole entry): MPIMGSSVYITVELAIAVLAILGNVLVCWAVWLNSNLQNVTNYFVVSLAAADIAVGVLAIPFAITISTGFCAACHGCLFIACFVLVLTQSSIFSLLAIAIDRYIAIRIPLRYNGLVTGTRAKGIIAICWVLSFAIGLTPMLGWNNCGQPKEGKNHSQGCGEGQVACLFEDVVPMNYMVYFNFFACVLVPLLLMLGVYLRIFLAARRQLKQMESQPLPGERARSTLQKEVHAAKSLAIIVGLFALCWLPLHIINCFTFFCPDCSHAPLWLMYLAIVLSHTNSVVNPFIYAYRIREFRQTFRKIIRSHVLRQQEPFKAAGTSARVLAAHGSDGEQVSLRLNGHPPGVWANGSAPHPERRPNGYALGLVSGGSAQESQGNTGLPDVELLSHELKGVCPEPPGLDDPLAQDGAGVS

Row | Structure (SMILES) | Ki (Adenosine receptor A1) [µM] | Ki (Adenosine receptor A2b) [µM] | Ratio Ki [1] | Ki (Adenosine receptor A3) [µM] | Ratio Ki (Homo sapiens) | Ki (Adenosine receptor A2a) [µM]
1 | CCOC(=O)c1nc(N)nc2nn(C)cc12 | 8.8 | > 20 | 9.7 | 0.9 | 2.2 | 2
2 | CCOC(=O)c1nc(N(C(=O)c2ccc(F)c(F)c2)C(=O)c2ccc(F)c(F)c2)nc2nn(C)cc12 | > 100 | > 20 | – | > 100 | – | > 100
3 | Cn1cc2c(C(N)=O)nc(N)nc2n1 | 10.2 | > 20 | – | > 100 | – | 3
4 | CCOC(=O)c1nc(NC(=O)c2ccc(Cl)c(Cl)c2)nc2nn(CCc3ccccc3)cc12 | > 100 | > 20 | > 46 | 2.2 | > 46 | > 100
5 | CCOC(=O)c1nc(NC(=O)c2ccc(C)cc2)nc2nn(CCc3ccccc3)cc12 | > 100 | > 20 | > 33 | 3 | 2 | 6
6 | CCOC(=O)c1nc(NC(=O)c2ccc(C(F)(F)F)cc2)nc2nn(C)cc12 | > 100 | > 20 | – | > 100 | – | > 100
7 | CCOC(=O)c1nc(N(C(=O)c2ccc(Br)cc2)C(=O)c2ccc(Br)cc2)nc2nn(C)cc12 | > 100 | > 20 | > 34 | 2.9 | > 34 | > 100
8 | CCOC(=O)c1nc(NC(=O)c2ccccc2)nc2nn(C)cc12 | 14 | > 20 | < 0.14 | > 100 | < 0.16 | 16.1
9 | NC(=O)c1nc(N)nc2nn(CCc3ccccc3)cc12 | 40.2 | > 20 | 1.2 | 32.9 | 0.47 | 15.7
10 | CC(C)n1cc2c(C(N)=O)nc(N)nc2n1 | 8.2 | > 20 | – | > 100 | – | 9.2
11 | CCOC(=O)c1nc(NC(=O)c2ccc(C)cc2)nc2nn(C)cc12 | > 100 | > 20 | > 1 | 100 | 0.12 | 11.8
12 | CCOC(=O)c1nc(NC(=O)c2ccc(C(F)(F)F)cc2)nc2nn(C(C)C)cc12 | > 100 | > 20 | – | > 100 | – | > 100
13 | CCOC(=O)c1nc(N(C(=O)c2ccccc2)C(=O)c2ccccc2)nc2nn(C)cc12 | > 100 | > 20 | – | > 100 | – | > 100
14 | CCOC(=O)c1nc(N(C(=O)c2ccccc2)C(=O)c2ccccc2)nc2nn(CCc3ccccc3)cc12 | > 100 | > 20 | – | > 100 | – | > 100
15 | CCOC(=O)c1nc(N(C(=O)c2ccccc2)C(=O)c2ccccc2)nc2nn(C(C)C)cc12 | 17.7 | > 20 | 3.2 | 5.4 | > 18.5 | > 100
16 | CCOC(=O)c1nc(NC(=O)c2ccc(F)cc2)nc2nn(C)cc12 | > 100 | > 20 | – | > 100 | < 0.14 | 11.5
17 | CC(C)(C)Cn1cc2c(C(N)=O)nc(N)nc2n1 | > 90 | > 20 | > 4.6 | 19.7 | > 4.1 | > 80

Compounds with a lower Ki (Adenosine receptor A1), results first:

Row | Ki (Adenosine receptor A1) [µM] | Ki (Adenosine receptor A2b) [µM] | Ratio Ki [1] | Ki (Adenosine receptor A3) [µM] | Ratio Ki (Homo sapiens) | Ki (Adenosine receptor A2a) [µM] | Structure (SMILES)
18 | 5.9 | > 20 | 0.4 | 14.6 | 0.5 | 7.3 | CCOC(=O)c1nc(NC(=O)Cc2ccccc2)nc2nn(C)cc12
19 | 5.1 | > 10 | 0.41 | 12.2 | 0.3 | 3.7 | CCOC(=O)c1nc(NC(=O)c2ccccc2)nc2nn(CCc3ccccc3)cc12
20 | 5 | > 20 | 0.73 | 6.8 | 0.8 | 6.1 | CCOC(=O)c1nc(NC(=O)c2ccc(F)cc2)nc2nn(CCc3ccccc3)cc12
21 | 4.3 | > 10 | 0.5 | 8.6 | 0.4 | 3.3 | CCOC(=O)c1nc(NC(=O)c2ccccc2)nc2nn(C(C)C)cc12
22 | 4 | > 15 | 0.38 | 10.4 | 0.48 | 5 | CCOC(=O)c1nc(N)nc2nn(CC(C)(C)C)cc12
23 | 3.5 | 60 | 0.19 | 18.1 | 0.26 | 4.8 | CCOC(=O)c1nc(N)nc2nn(CCc3ccccc3)cc12
24 | 2.8 | > 20 | 0.5 | 5.7 | 0.5 | 2.8 | CCOC(=O)c1nc(NC(=O)c2ccc(F)cc2)nc2nn(C(C)C)cc12
25 | 2.7 | > 20 | 0.62 | 4.3 | 1.3 | 5.7 | CCOC(=O)c1nc(NC(=O)c2ccc(F)cc2)nc2nn(CC(C)(C)C)cc12
26 | 2.7 | > 20 | 0.62 | 4.3 | 1.3 | 5.7 | CCOC(=O)c1nc(NC(=O)Cc2ccccc2)nc2nn(CC(C)(C)C)cc12
27 | 2.6 | > 20 | 0.72 | 3.6 | 1.2 | 4.2 | CCOC(=O)c1nc(NC(=O)c2ccc(Br)cc2)nc2nn(CCc3ccccc3)cc12
28 | 2.5 | > 20 | 0.5 | 5.8 | 1.3 | 7.5 | CCOC(=O)c1nc(NC(=O)c2ccc(C(F)(F)F)cc2)nc2nn(CCc3ccccc3)cc12
29 | 0.9 | > 10 | 0.06 | 14 | 0.18 | 2.6 | CCOC(=O)c1nc(N)nc2nn(C(C)C)cc12
30 | 0.7 | > 20 | 0.02 | 28 | 0.1 | 2.3 | CCOC(=O)c1nc(NC(=O)c2ccc(C)cc2)nc2nn(C(C)C)cc12
31 | 0.6 | > 10 | 0.05 | 10.4 | 0.2 | 2.4 | CCOC(=O)c1nc(NC(=O)Cc2ccccc2)nc2nn(CCc3ccccc3)cc12
32 | 0.6 | > 10 | 0.04 | 13.3 | 0.66 | 8.8 | CCOC(=O)c1nc(NC(=O)Cc2ccccc2)nc2nn(C(C)C)cc12
